Active and inactive are the calls of the source. No cut-off for these calls is given here.
Assays:
[1] = biological target: T1, Adenosine receptor A1 (Homo sapiens) (UniProt P30542); assay: Displacement of [3H]N6-[(R)-1-methyl-2-phenylethyl]adenosine from human recombinant A1AR expressed in CHO cells at 10 uM; format: cell-based
T1 sequence (whole entry): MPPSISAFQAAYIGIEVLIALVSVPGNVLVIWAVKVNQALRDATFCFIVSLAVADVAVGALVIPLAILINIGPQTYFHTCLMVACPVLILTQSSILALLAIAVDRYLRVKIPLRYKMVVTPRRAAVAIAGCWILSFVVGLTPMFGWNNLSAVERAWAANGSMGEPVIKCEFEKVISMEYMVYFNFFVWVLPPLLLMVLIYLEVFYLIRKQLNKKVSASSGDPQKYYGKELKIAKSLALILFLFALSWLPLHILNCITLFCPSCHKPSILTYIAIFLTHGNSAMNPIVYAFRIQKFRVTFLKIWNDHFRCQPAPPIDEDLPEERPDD
Method in brief: (§1)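 Single-concentration radioligand displacement at 10 μM. Membranes came from CHO cells stably expressing human A1AR or A3AR, or HEK293 cells stably expressing human A2AAR. Agonist radioligands were [3H]N6-[(R)-1-methyl-2-phenylethyl]adenosine (A1), [3H]2-[p-(2-carboxyethyl)phenylethylamino]-5′-N-ethylcarboxamidoadenosine (A2A) and [125I]N6-(4-amino-3-iodobenzyl)adenosine-5′-N-methyluronamide (A3). Read-out was percent inhibition of binding.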

[2] = biological target: Adenosine receptor A2a (Homo sapiens) (UniProt P29274); assay: Displacement of [3H]2-[p-(2-carboxyethyl)phenylethylamino]-50-N-ethylcarboxamidoadenosine from human recombinant A2AR expressed in HEK293 cells at 10 uM; format: cell-based; method in brief: as §1
Adenosine receptor A2a (Homo sapiens), sequence (P29274 whole entry): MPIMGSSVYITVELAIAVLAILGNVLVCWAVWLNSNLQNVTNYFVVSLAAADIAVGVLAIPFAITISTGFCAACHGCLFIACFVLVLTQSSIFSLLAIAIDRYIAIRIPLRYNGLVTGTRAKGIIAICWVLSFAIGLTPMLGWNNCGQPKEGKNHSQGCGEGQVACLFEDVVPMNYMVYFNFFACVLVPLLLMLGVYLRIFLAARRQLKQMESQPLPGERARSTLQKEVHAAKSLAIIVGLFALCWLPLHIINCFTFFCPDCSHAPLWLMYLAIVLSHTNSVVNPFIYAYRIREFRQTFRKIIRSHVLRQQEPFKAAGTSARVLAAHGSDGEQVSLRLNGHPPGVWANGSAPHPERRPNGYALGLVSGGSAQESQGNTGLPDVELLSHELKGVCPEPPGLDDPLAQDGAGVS

[3] = biological target: T2, Adenosine receptor A3 (Homo sapiens) (UniProt P0DMS8); assay: Displacement of [125I]N6-(4-amino-3-iodobenzyl)adenosine-50-N-methyluronamide from human recombinant A3AR expressed in CHO cells at 10 uM; format: cell-based; method in brief: as §1
T2 sequence (whole entry): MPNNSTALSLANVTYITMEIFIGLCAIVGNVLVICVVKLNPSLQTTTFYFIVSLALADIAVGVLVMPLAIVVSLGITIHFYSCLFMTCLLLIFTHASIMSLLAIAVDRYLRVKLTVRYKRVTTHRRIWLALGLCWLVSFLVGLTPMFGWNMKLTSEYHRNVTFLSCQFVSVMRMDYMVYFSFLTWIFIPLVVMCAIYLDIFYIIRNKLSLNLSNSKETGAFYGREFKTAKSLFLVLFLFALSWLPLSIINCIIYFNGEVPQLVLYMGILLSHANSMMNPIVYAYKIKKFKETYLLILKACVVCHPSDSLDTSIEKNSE

[4] = biological target: T3, Adenosine receptor A3 (Homo sapiens, UniProt P0DMS8); assay: Displacement of [125I]N6-(4-amino-3-iodobenzyl)adenosine-50-N-methyluronamide from human recombinant A3AR expressed in CHO cells; format: cell-based
T3 sequence (P0DMS8 whole entry): T2 sequence (whole entry)
Method in brief: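 Competition binding used membranes of CHO cells stably expressing human A3AR and the agonist radioligand [125I]N6-(4-amino-3-iodobenzyl)adenosine-5′-N-methyluronamide. IC50 values from competition curves were converted to Ki by Cheng-Prusoff. Values are mean ± S.E.M.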

[5] = biological target: T2, Adenosine receptor A3 (Homo sapiens); assay: (§2) Agonist activity at human recombinant A3AR expressed in CHO cells assessed as inhibition of forskolin-induced stimulation of cAMP production; format: functional, cell-based
[6] = biological target: T3, Adenosine receptor A3; assay: as §2; format: functional, cell-based
[7] = biological target: T1, Adenosine receptor A1 (Homo sapiens); assay: Displacement of [3H]N6-[(R)-1-methyl-2-phenylethyl]adenosine from human recombinant A1AR expressed in CHO cells at 50 uM; format: cell-based
Method in brief: (§3)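 Percent inhibition of agonist radioligand binding measured at a single 50 μM test concentration. A1: CHO cell membranes with stably expressed human A1AR and [3H]N6-[(R)-1-methyl-2-phenylethyl]adenosine. A2A: HEK293 cell membranes with stably expressed human A2AAR and [3H]2-[p-(2-carboxyethyl)phenylethylamino]-5′-N-ethylcarboxamidoadenosine.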

[8] = biological target: Adenosine receptor A2a (Homo sapiens) (UniProt P29274); assay: Displacement of [3H]2-[p-(2-carboxyethyl)phenylethylamino]-50-N-ethylcarboxamidoadenosine from human recombinant A2AR expressed in HEK293 cells at 50 uM; format: cell-based; method in brief: as §3
[9] = biological target: T2, Adenosine receptor A3 (Homo sapiens); assay: Modulatory activity at human recombinant A3AR expressed in CHO cells assessed as inhibition of forskolin-induced stimulation of cAMP production; format: functional, cell-based
Method in brief: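 CHO cells stably expressing human A3AR were plated and grown 24 h, then washed in DMEM with 50 mM HEPES, pH 7.4. Compounds and/or agonist were added with rolipram (10 μM) and adenosine deaminase (3 units/mL). Forskolin (10 μM) was added at 45 min and incubation ran 15 more min. Cells were lysed in 0.1 M HCl. cAMP was measured by competitive binding of [3H]cAMP (2 nM) to protein kinase A, with a cAMP standard curve, filtration and scintillation counting.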

Which results are given for `OC[C@]1(O)CO[C@@H](n2cnc3c(NCc4cccc(Cl)c4)ncnc32)[C@@H]1O`?
inhibition [1]: 19%; inhibition [2]: 15%; inhibition [3]: 44%

Which inhibition [1] does the source give for `CCNC(=O)OC[C@@H]1CO[C@@H](n2cnc3c(N)ncnc32)[C@@H]1O` here?
The inhibition was 7%.

What about the inhibition [2] of the same molecule?
Its inhibition is 2%.

What about the inhibition [3] of the same molecule?
The inhibition was 8%.

What does the source list for `COc1ccc(Cl)cc1CNc1ncnc2c1ncn2[C@@H]1OC[C@@](O)(CO)[C@H]1O`?
inhibition [1]: 13%; inhibition [2]: 14%; Ki [4]: 3.07 µM; Emax [5]: 50.9%; IC50 [6]: 1.56 µM

How did the inhibition [1] turn out when `OC[C@@]1(O)CO[C@@H](n2cnc3c(NCc4cccc(I)c4)ncnc32)[C@@H]1O` was run?
The inhibition was 27%.

And the inhibition [2]?
Its inhibition is 17%.

And the inhibition [3]?
Its inhibition is 48%.

With `CCNC(=O)[C@@H]1CO[C@@H](n2cnc3c(N)ncnc32)[C@@H]1O` as the molecule, how does the inhibition [1] read?
The inhibition was 8%.

What about the inhibition [2] of the same molecule?
The inhibition was 9%.

And the inhibition [3]?
The inhibition was 10%.

What does the source list for `Nc1ncnc2c1ncn2[C@@H]1OC[C@@](O)(CO)[C@H]1O`?
inhibition [7]: 0%; inhibition [8]: 64%; inhibition [3]: 10%

`Nc1ncnc2c1ncn2[C@H]1C[C@@H](CO)CO1` was tested. Which inhibition [1] did it give?
Its inhibition is 10%.

And the inhibition [2]?
Its inhibition is 15%.

What about the inhibition [3] of the same molecule?
Its inhibition is 31%.

With `Nc1ncnc2c1ncn2[C@@H]1OC[C@H](CO)[C@H]1O` as the molecule, how does the inhibition [1] read?
The inhibition was 6%.

What about the inhibition [2] of the same molecule?
Its inhibition is 19%.

And the inhibition [3]?
Its inhibition is 32%.

For `Nc1ncnc2c1ncn2[C@H]1C[C@H](CO)CO1`, which inhibition [7] is on record?
Its inhibition is 0%.

And the inhibition [3]?
Its inhibition is 7%.

How did the inhibition [1] turn out when `COc1ccc(Cl)cc1CNc1ncnc2c1ncn2[C@@H]1OC[C@](O)(CO)[C@H]1O` was run?
Its inhibition is 12%.

What about the inhibition [2] of the same molecule?
The inhibition was 17%.

What about the Ki [4] of the same molecule?
Its Ki is 0.978 µM.

And the Activity [9]?
Its Activity is “inactive”.

What does the source list for `Nc1c2ncn([C@@H]3OC[C@@](O)(CO)[C@H]3O)c2nc[n+]1Cc1cccc(Cl)c1`?
inhibition [1]: 6%; inhibition [2]: 12%; inhibition [3]: 3%

Which results are given for `Nc1ncnc2c1ncn2[C@@H]1OC[C@@H](CO)[C@H]1O`?
inhibition [7]: 74%; inhibition [8]: 76%; inhibition [3]: 7%

Which inhibition [1] does the source give for `CCNC(=O)OC[C@]1(O)CO[C@@H](n2cnc3c(N)ncnc32)[C@@H]1O` here?
Its inhibition is 9%.

And the inhibition [2]?
Its inhibition is 12%.

And the inhibition [3]?
The inhibition was 6%.

How did the inhibition [1] turn out when `OC[C@@]1(O)CO[C@@H](n2cnc3c(NCc4cccc(Cl)c4)ncnc32)[C@@H]1O` was run?
Its inhibition is 10%.

What about the inhibition [2] of the same molecule?
The inhibition was 10%.

What about the inhibition [3] of the same molecule?
Its inhibition is 43%.

Which inhibition [1] does the source give for `OC[C@]1(O)CO[C@@H](n2cnc3c(NCc4cccc(I)c4)ncnc32)[C@@H]1O` here?
Its inhibition is 35%.

And the inhibition [2]?
Its inhibition is 22%.

And the inhibition [3]?
The inhibition was 45%.

What does the source list for `Nc1ncnc2c1ncn2[C@@H]1OC[C@](O)(CO)[C@H]1O`?
inhibition [1]: 6%; inhibition [2]: 19%; inhibition [3]: 35%

For `CNC(=O)OC[C@@]1(O)CO[C@@H](n2cnc3c(N)ncnc32)[C@@H]1O`, which inhibition [1] is on record?
The inhibition was 12%.

What about the inhibition [2] of the same molecule?
The inhibition was 10%.

And the inhibition [3]?
Its inhibition is 26%.

From ChEMBL document CHEMBL3351911, “Synthesis and evaluation of N⁶-substituted apioadenosines as potential adenosine A₃ receptor modulators” (Bioorg Med Chem, 2014)
